The record followed here is ChEMBL document CHEMBL5331102, “Novel S1R agonists counteracting NMDA excitotoxicity and oxidative stress: A step forward in the discovery of neuroprotective agents” (Eur J Med Chem, 2023).

Calls of active or inactive are those of the source. No cut-off for these calls is given here.

In data set [1] the target is T1, Sigma non-opioid intracellular receptor 1 (Homo sapiens, UniProt Q99720). Kind of data set: Displacement of [3H]-(+)-pentazocine from sigma 1 receptor (unknown origin) at 25 nM by scintillation counting analysis. Particulars: filed as agonist. The gist of the method:
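Single-concentration screen at 25 nM test compound against [3H](+)pentazocine (15 nM) at S1R; scintillation counting; result given as % inhibition of control specific binding, i.e. 100 minus measured/control specific binding ×100.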
(In general: Displacement assays read how much labelled ligand stays bound in the presence of the test substance.)

Data set [2] has as its target Glutamate [NMDA] receptor (Homo sapiens) (UniProt Q05586+Q12879+Q13224+O15399+O60391+Q14957+Q8TCU5). Put plainly: Displacement of [3H]CGP39653 from human NMDAR at 25 nM by scintillation counting analysis. It is filed as protein-complex assay. In short, it runs like this: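 NMDA receptor binding with [3H]CGP39653 (5 nM) as radioligand, test compound at 25 nM; displacement read by scintillation counting and reported as % inhibition of control specific binding.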

Data set [3] deals with PC-12. Kind of data set: Neuroprotective activity in rat PC12 cells assessed as induction of NGF-mediated neurite outgrowth at 0.5 uM by neurite outgrowth assay (Rvb=26 +/- 4%). It is filed as functional. The gist of the method: (§1)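 PC12 cells stimulated with NGF (2.5 nM) and treated with compound up to 5 μM, alone or after pre-treatment with S1R antagonist NE-100 (3 μM); read-out is percentage of cells bearing neurite sprouts; mean ± SEM of three independent experiments.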

Data set [4] deals with PC-12. Put plainly: Neuroprotective activity in rat PC12 cells assessed as induction of NGF-mediated neurite outgrowth at 0.5 uM in presence of NE-100 by neurite outgrowth assay. The class given is functional, cell-based. The gist of the method:
as §1

Data set [5] concerns the target T1, Sigma non-opioid intracellular receptor 1. Put plainly: Binding affinity to sigma 1 receptor (unknown origin) assessed as inhibition constant. The gist of the method:
(§2)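 Radioligand displacement at S1R with [3H](+)pentazocine (15 nM) and at S2R with [3H]DTG (25 nM); S2R assay includes 1 μM cold (+)pentazocine to mask S1R sites. Bound radioactivity counted by scintillation. IC50 and Hill slope from non-linear Hill fit of competition curves; Ki by Cheng–Prusoff using radioligand concentration and KD from Scatchard plot.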

Data set [6] has as its target Sigma intracellular receptor 2 (Homo sapiens, UniProt Q5BJF2). Kind of data set: Binding affinity to sigma 2 receptor (unknown origin) assessed as inhibition constant. The gist of the method: as §2
A short description of data set [7]: Selectivity index, ratio of Ki for sigma 2 receptor (unknown origin) to Ki for sigma 1 receptor (unknown origin).
For data set [8], the system named is SH-SY5Y. Put plainly: Neuroprotective activity in human SH-SY5Y cells assessed as prevention of NMDA induced cytotoxicity by measuring cell viability at 0.1 to 0.5 uM incubated for 24 hrs in presence of NMDA by MTT assay. The following applies: dose 0.1-0.5 µM. The class given is functional, cell-based. The gist of the method: (§3)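 SH-SY5Y cells (~7000/well) co-incubated 24 h at 37 °C in 2% FBS medium with toxic stimulus (NMDA 250 μM or oligomycin 2.5 μM) plus compound at 0.1–5 μM. Viability by MTT, expressed as % of control.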

Data set [9] has as its system SH-SY5Y. Kind of data set: Neuroprotective activity in human SH-SY5Y cells assessed as prevention of NMDA induced cytotoxicity by measuring cell viability at 1 to 5 uM incubated for 24 hrs in presence of NMDA by MTT assay. The class given is functional, cell-based. Particulars: dose 1-5 µM. In short, it runs like this: as §3
Data set [10] can be described thus: Cytotoxicity against human SH-SY5Y cells assessed as reduction in cell viability incubated for 72 hrs by MTT assay. The class given is toxicity, cell-based. The gist of the method:
(§4)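 SH-SY5Y cells kept in DMEM/10% FBS, 2 mM glutamine, 37 °C, 5% CO2; ~7000 cells/well, after 1 day given compound (six concentrations, 0.1–100 μM; DMSO stocks 10 mM) in 2% FBS medium for 72 h. MTT (0.5% w/v, 2 h), formazan dissolved in DMSO, absorbance read; triplicates, % of untreated control.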
For orientation: Tetrazolium assays rely on reduction of a dye to a coloured formazan, in cell work by metabolically active cells.

Data set [11] deals with SH-SY5Y. Kind of data set: Cytotoxicity against human SH-SY5Y cells assessed as reduction in cell viability at 5 uM incubated for 72 hrs by MTT assay. The class given is toxicity, cell-based. The gist of the method: as §4

Sequence of Sigma intracellular receptor 2 (Q5BJF2 whole entry): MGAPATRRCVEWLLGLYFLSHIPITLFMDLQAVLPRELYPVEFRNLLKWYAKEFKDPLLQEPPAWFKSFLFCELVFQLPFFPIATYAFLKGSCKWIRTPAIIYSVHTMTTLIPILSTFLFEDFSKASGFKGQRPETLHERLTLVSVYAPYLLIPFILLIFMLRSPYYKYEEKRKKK
T1 sequence (Q99720 whole entry): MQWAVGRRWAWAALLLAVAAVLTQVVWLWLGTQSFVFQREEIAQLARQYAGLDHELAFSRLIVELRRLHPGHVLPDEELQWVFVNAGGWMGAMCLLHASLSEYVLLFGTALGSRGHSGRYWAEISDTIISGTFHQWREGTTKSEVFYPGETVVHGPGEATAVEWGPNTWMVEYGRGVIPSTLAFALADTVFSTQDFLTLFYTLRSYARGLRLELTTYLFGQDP

As to `c1ccc(CN2CCN(CCCOC3CCCCC3)CC2)cc1`, the Activity is over 95% in [1] and under 11.9% in [2].
Consider `C[C@H](CCN1CCCCC1)c1ccc(-c2ccccc2)cc1`, for which, in the data set with PC-12 [3], the Activity turned out to be 36%. In addition, in the data set with PC-12 [4], the result was inactive.
A word on the Ki: it is a dissociation constant, usually derived from enzyme kinetics or from competition with a known ligand. In the case of `CC1(C)SCC(CN2CCC(Cc3ccccc3)CC2)S1` (configuration not stated), the Ki in data set [5] amounted to 0.5 nM; in [6], 12 nM. Moreover, in data set [7], the Ratio Ki came out at 24.
A word on the CC50: it is the concentration at which the toxic effect on the cells reaches its halfway point. With `CC12CC3CC(C)(C1)CC(N)(C3)C2` [MEMANTINE], the outcome in the data set with SH-SY5Y [8] was Active. In the data set with SH-SY5Y [9], the outcome was inactive. Besides, the CC50 at 72 h in data set [10] stood at 98000 nM. The Activity with SH-SY5Y [11] is recorded as 70%.
For the compound `c1ccc(CC2CCN(CC3CSC4(CCCCC4)S3)CC2)cc1` (configuration not stated), the Ki in data set [5] was 12 nM; in data set [6] it was 5 nM. Also, the Ratio Ki in [7] was determined as 0.4.
In the case of `c1ccc(CN2CCN(CCCSC3CCCCC3)CC2)cc1`, the Activity in data set [1] was over 95%; in [2], under 11.9%.
With `c1ccc(CN2CCN(CC3CSCS3)CC2)cc1` (configuration not stated), the Ratio Ki in data set [7] turned out to be 43.
With `c1ccc(CN2CCN(CC3COC4(CCCCC4)O3)CC2)cc1` (configuration not stated), the Ki in [5] was 0.74 nM; in data set [6] it was 35 nM. In addition, in data set [7], the Ratio Ki came out at 47.
On to `COc1ccc(CCN2CCN(CCCc3ccccc3)CC2)cc1OC` [[11C]SA4503], for which, in data set [6], the Ki was 63 nM.
As to `CN(C)CC1CCOC1(c1ccccc1)c1ccccc1` (configuration not stated) [BLARCAMESINE], the Ki in data set [5] was found to be 6.3 nM.
As to `c1ccc(CN2CCN(CC3CSC4(CCCCC4)O3)CC2)cc1` (configuration not stated), the Ki in data set [5] was 1.3 nM; in data set [6], 91 nM. In addition, the Ratio Ki in data set [7] was found to be 70.
On to `c1ccc(CN2CCN(CCSc3ccccc3)CC2)cc1`, for which the figures for the Activity in data set [1] and in data set [2] were over 95% and under 11.9%, respectively.
